Data on two compounds can be found in ChEMBL document CHEMBL2417552, “Screen of pseudopeptidic inhibitors of human sirtuins 1-3: two lead compounds with antiproliferative effects in cancer cells” (J Med Chem, 2013).

In data set [1] the test system is MCF7. Kind of data set: Cytotoxicity against human MCF7 cells at 50 uM by LDH assay. The class given is functional, cell-based.
Data set [2] has as its system MCF7. Kind of data set: Effect on alpha-tubulin acetylation in human MCF7 cells at 50 uM after 6 to 18 hrs by Western blotting analysis. It is filed as functional, cell-based. The procedure, abridged: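 MCF-7 cells seeded 24 h ahead, treated for 6 or 18 h, then lysed in M-PER. Lysates run on SDS-PAGE, transferred to nitrocellulose and probed with mouse monoclonal anti-acetylated α-tubulin and anti-total α-tubulin. Detection with peroxidase anti-mouse secondary and ECL Plus.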
For orientation: A western blot detects proteins with antibodies after separation by electrophoresis.

For data set [3], the target named is T1, NAD-dependent protein deacetylase sirtuin-1 (Homo sapiens) (UniProt Q96EB6).
T1 sequence (whole entry): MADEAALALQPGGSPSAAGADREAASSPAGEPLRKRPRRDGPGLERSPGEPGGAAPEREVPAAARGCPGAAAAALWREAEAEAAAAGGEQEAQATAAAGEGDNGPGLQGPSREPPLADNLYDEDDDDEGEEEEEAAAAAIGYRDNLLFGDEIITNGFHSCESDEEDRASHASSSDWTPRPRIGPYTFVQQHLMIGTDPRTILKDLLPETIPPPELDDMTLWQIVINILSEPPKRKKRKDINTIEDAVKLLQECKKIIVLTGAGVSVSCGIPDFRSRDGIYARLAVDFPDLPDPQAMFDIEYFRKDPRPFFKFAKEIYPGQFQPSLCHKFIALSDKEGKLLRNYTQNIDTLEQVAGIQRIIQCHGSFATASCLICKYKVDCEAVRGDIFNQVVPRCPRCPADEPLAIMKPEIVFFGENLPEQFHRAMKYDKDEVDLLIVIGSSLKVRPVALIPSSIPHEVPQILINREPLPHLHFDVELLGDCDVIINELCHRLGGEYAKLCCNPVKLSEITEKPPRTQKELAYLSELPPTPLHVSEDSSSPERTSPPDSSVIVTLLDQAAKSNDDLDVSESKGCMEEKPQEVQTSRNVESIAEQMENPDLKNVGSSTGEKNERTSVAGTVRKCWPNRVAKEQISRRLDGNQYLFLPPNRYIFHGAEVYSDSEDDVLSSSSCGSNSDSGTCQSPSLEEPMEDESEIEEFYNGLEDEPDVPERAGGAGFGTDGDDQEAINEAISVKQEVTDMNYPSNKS
Kind of data set: Inhibition of SIRT1 in etoposide-induced human MCF7 cells assessed as increase in p53 acetylation at Lys382 at 50 uM after 5 hrs by Western blotting analysis. The class given is cell-based. The procedure, abridged:
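MCF-7 cells seeded 24 h ahead, then given 50 μM compound and 100 μM etoposide together for 5 h before harvest. Acetylated p53 detected by Western blot; run once per compound.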

Data set [4] concerns A549. Description: Growth inhibition of human A549 cells up to 200 uM after 48 hrs by sulforhodamine B assay. It is filed as functional, cell-based. On the technique in general: In SRB staining, fixed cells bind dye roughly in proportion to their protein.
Data set [5] in a line: Cytotoxicity against human ARPE19 cells at 20 uM by LDH assay. The following applies: arpe-19, 20 µM. It is filed as cell-based.
Data set [6] can be described thus: Cytotoxicity against human SH-SY5Y cells at 20 uM by LDH assay. It is filed as cell-based.
The target of data set [7] is T1, NAD-dependent protein deacetylase sirtuin-1 (Homo sapiens). Description: Inhibition of SIRT1 in etoposide-induced human SH-SY5Y cells assessed as increase in p53 acetylation at Lys382 at 20 uM after 5 hrs by Western blotting analysis. It is filed as cell-based. The procedure, abridged: (§1)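 ARPE-19 or SH-SY5Y cells seeded 24 h ahead, then given 20 μM compound and 100 μM etoposide together for 5 h before harvest. Acetylated p53 detected by Western blot. Mean ± SEM of 2 independent experiments.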

For data set [8] the target is unchanged. Description: Inhibition of SIRT1 in etoposide-induced human ARPE19 cells assessed as increase in p53 acetylation at Lys382 at 20 uM after 5 hrs by Western blotting analysis. It is filed as cell-based. The method in brief:
as §1

The target in data set [9] is T2, NAD-dependent protein deacetylase sirtuin-3, mitochondrial (Homo sapiens, UniProt Q9NTG7).
T2 sequence (Q9NTG7 whole entry): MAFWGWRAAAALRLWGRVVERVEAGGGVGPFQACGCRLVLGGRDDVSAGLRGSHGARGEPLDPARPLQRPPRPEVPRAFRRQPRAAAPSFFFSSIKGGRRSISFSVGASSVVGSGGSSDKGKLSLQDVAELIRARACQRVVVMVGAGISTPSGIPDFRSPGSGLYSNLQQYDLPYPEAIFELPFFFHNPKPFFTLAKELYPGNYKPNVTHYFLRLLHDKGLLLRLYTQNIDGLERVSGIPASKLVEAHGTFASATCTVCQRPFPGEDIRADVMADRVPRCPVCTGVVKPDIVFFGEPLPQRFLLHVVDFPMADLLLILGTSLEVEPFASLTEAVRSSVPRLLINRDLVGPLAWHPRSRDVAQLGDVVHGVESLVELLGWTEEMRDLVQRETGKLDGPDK
Description: Inhibition of human recombinant His-tagged SIRT3 using KI179 as substrate preincubated for 5 mins followed by enzyme addition measured after 1 hr by fluorescence assay.

Data set [10] addresses T3, NAD-dependent protein deacetylase sirtuin-2 (Homo sapiens, UniProt Q8IXJ6).
T3 sequence (Q8IXJ6 whole entry): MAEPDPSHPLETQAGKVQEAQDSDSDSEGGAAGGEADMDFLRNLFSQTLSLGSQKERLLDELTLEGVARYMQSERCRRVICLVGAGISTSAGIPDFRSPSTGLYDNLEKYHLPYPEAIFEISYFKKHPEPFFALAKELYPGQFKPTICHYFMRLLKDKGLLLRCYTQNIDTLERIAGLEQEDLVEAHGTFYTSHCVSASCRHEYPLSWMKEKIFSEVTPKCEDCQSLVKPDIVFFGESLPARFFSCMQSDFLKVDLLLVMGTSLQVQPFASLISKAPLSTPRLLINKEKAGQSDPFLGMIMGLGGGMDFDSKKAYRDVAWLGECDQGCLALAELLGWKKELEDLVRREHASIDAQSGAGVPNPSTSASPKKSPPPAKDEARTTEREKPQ
Description: Inhibition of human recombinant GST-tagged SIRT2 using KI179 as substrate preincubated for 5 mins followed by enzyme addition measured after 1 hr by fluorescence assay. The procedure, abridged: (§2)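 Fluor de Lys deacetylation assay. […] Mix preincubated 5 min at room temperature, started with enzyme, run 1 h at 37°C. Developer with 2 mM nicotinamide then added for 45 min at 37°C before fluorescence reading.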

In data set [11] the target is T4, NAD-dependent protein deacetylase sirtuin-1 (Homo sapiens, UniProt Q96EB6).
T4 sequence (Q96EB6 whole entry): T1 sequence (whole entry)
Kind of data set: Inhibition of human recombinant GST-tagged SIRT1 using KI177 as substrate preincubated for 5 mins followed by enzyme addition measured after 1 hr by fluorescence assay. The method in brief: as §2

Data set [12] has as its target T5, NAD-dependent protein deacetylase sirtuin-2 (Homo sapiens) (UniProt Q8IXJ6).
T5 sequence (whole entry): T3 sequence (Q8IXJ6 whole entry)
Description: Inhibition of human recombinant GST-tagged SIRT2 using KI179 as substrate at 50 uM preincubated for 5 mins followed by enzyme addition measured after 1 hr by fluorescence assay relative to control. The procedure, abridged:
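Recombinant GST-SIRT2, Fluor de Lys assay in SIRT assay buffer. Acetylated peptide KI179 at 0.7 Km (Km 198 µM) and NAD+ at 0.9 Km (reported Km 547 µM). Buffer, substrate, NAD+ and compound in DMSO preincubated 5 min at room temperature. Enzyme added to start; 1 h at 37 °C. Developer with 2 mM nicotinamide added; 45 min at 37 °C; fluorescence read. Mean ± SD, ≥3 experiments.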

The target of data set [13] is T6, NAD-dependent protein deacetylase sirtuin-3, mitochondrial (Homo sapiens) (UniProt Q9NTG7).
T6 sequence (whole entry): T2 sequence (Q9NTG7 whole entry)
The conditions noted are these: at 50 µM.

Data set [14] deals with T1, NAD-dependent protein deacetylase sirtuin-1 (Homo sapiens). The conditions noted are these: at 50 µM.
Data set [15] relates to MCF7. Description: Growth inhibition of human MCF7 cells up to 200 uM after 72 hrs by sulforhodamine B assay.
For data set [16], the system named is MCF7. Description: Cytotoxicity against human MCF7 cells assessed as cell death at 100 uM after 18 hrs by propidium iodide staining-based FACS flow cytometric analysis. It is filed as functional.
Data set [17] deals with A549. Description: Cytotoxicity against human A549 cells assessed as cell death at 100 uM after 18 hrs by propidium iodide staining-based FACS flow cytometric analysis. The class given is functional. On the technique in general: In flow cytometry, cells or beads pass a laser one at a time.
Data set [18] deals with MCF7. Kind of data set: Cell cycle arrest in human MCF7 cells assessed as accumulation at S phase at 100 uM after 18 hrs by propidium iodide staining-based FACS flow cytometric analysis (reference value: 12.6%). It is filed as functional.
Data set [19] has as its system MCF7. Description: Cell cycle arrest in human MCF7 cells assessed as accumulation at G2 phase at 100 uM after 18 hrs by propidium iodide staining-based FACS flow cytometric analysis (reference value: 14.7%). It is filed as functional.
In data set [20] the test system is MCF7. Kind of data set: Cell cycle arrest in human MCF7 cells assessed as accumulation at G1 phase at 100 uM after 18 hrs by propidium iodide staining-based FACS flow cytometric analysis (reference value: 67.6%). The class given is functional.
In data set [21] the test system is A549. Kind of data set: Cell cycle arrest in human A549 cells assessed as accumulation at S phase at 100 uM after 18 hrs by propidium iodide staining-based FACS flow cytometric analysis (reference value: 17.8%). The class given is functional.
Data set [22] relates to A549. Kind of data set: Cell cycle arrest in human A549 cells assessed as accumulation at G2 phase at 100 uM after 18 hrs by propidium iodide staining-based FACS flow cytometric analysis (reference value: 19.4%). It is filed as functional.
In data set [23] the test system is A549. Description: Cell cycle arrest in human A549 cells assessed as accumulation at G1 phase at 100 uM after 18 hrs by propidium iodide staining-based FACS flow cytometric analysis (reference value: 62.3%). It is filed as functional.
Data set [24] deals with A549. Kind of data set: Growth inhibition of human A549 cells at >= 50 uM after 48 hrs by sulforhodamine B assay. The class given is functional, cell-based.
Data set [25] deals with MCF7. Kind of data set: Growth inhibition of human MCF7 cells at >= 50 uM after 72 hrs by sulforhodamine B assay.

The source made the active and inactive calls. No cut-off for these calls is given here.

Broadly, the inhibition is how much of the control response was suppressed. Broadly, the IC50 is the concentration that gives 50% inhibition. As to `CC(=S)NCCCC[C@H](NC(=O)[C@@H]1C[C@@H](O)CN1C(=O)OCc1ccccc1)C(=O)NCC(=O)c1ccccc1`, the result in the data set with MCF7 [1] and in the data set on MCF7 [2] was inactive. The inhibition entry in data set [3], in data set [7] and in data set [8] was “Active” in each case. Also, the “growth inhibition (GI)” value in the data set with A549 [4] and in the data set with MCF7 [15] was “inactive” each time. For the same compound, the Activity result in [5] and in data set [6] was “Non-toxic” each time. The IC50 in data set [9] was determined as 3.89 µM; in [10] it was 1.8 µM; in data set [11] it was 0.24 µM. In addition, the inhibition in data set [12] was 96%; in data set [13], 90%; in [14] it was 99%.

As to `COc1ccc2[nH]cc(CCNC(=O)[C@H](CCCCNC(C)=S)NC(=O)OCc3ccccc3)c2c1`, the result in the data set with MCF7 [16], in the data set on A549 [17], in the data set with MCF7 [1] and in the data set on MCF7 [2] was inactive. Further, the Activity in the data set with MCF7 [18] is reported as 5.7%; in the data set on MCF7 [19] it was 13.2%; in the data set on MCF7 [20], 77.4%; with A549 [21] it was 3%; in the data set with A549 [22], 9.9%; in the data set with A549 [23] it was 85.7%. Besides, the Activity entry in data set [5] and in data set [6] was “Non-toxic” each time. Moreover, the inhibition result in data set [3], in data set [7] and in data set [8] was “Active” each time. Moreover, the “growth inhibition (GI)” value with A549 [24] and in the data set with MCF7 [25] was “Active” throughout. In addition, the IC50 is 25.8 µM in [10] and 5.98 µM in data set [11]. Also, the inhibition stood at 66% in [12] and 88% in data set [14].
